From ChEMBL document CHEMBL1138793, “A three-dimensional in silico pharmacophore model for inhibition of Plasmodium falciparum cyclin-dependent kinases and discovery of different classes of novel Pfmrk specific inhibitors” (J Med Chem, 2004)
Values joined by “and” are separate entries in the source; they are usually repeats but may differ in a detail not shown here. Equal entries are not always repeated.

Target: T1, Protein kinase Pfmrk (Plasmodium falciparum, UniProt P90584)
T1 sequence (P90584 whole entry): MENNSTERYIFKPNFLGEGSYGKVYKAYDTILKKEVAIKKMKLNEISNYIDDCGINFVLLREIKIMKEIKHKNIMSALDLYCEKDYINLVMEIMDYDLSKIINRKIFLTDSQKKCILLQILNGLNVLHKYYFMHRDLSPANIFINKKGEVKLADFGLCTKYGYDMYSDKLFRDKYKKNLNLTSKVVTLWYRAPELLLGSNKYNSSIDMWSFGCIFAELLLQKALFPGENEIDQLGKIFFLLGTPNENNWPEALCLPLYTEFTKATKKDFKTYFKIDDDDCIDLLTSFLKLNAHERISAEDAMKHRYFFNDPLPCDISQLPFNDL
Test: Inhibition of Plasmodium falciparum cyclin-dependent kinase
How it was run: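 Recombinant 6xHIS-tagged Plasmodial CDK (3.0 μg) expressed in E. coli, assayed with 2.0 μg GST-tagged cyclin Pfcyc-1 and 5.0 μg RNA polymerase II CTD substrate in 40 mM Hepes pH 7.5, 30 mM MnCl₂, 2.0 mM DTT. Enzyme and compound preincubated 5 min at 30 °C. Reaction started with [γ-32P]ATP plus 12.5 μM ATP, run 35 min at 30 °C. Filter plate washed with phosphoric acid, counted by scintillation. Triplicates; IC50 from concentration range.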

`CCOC(=O)c1cc([N+](=O)[O-])ccc1Cl` and `Cc1cc(Cl)ccc1NC(=O)c1cccc([N+](=O)[O-])c1` are within 1.5-fold of each other in IC50: 87 µM for the first, 69 µM for the second.

First: NNC(Cc1c[nH]c2ccccc12)C(=O)O (stereo unspecified)
Second: Cn1cc(C(=O)C(C)(C)N)c2ccccc21
The IC50 of the first is 3.9-fold higher: 182 µM for the first, 46.2 µM for the second.

Compared with `CC1NN=C(c2ccccc2)C1[N+](=O)[O-]` (stereo unspecified), `O=C(/C=C/c1ccccc1)c1cccc([N+](=O)[O-])c1` is 39-fold lower in IC50: 394 µM for the first, 10 µM for the second. The second is the more potent here.

Compared with `O=C(/C=C/c1ccccn1)c1ccc([N+](=O)[O-])cc1`, `CCOC(=O)/C(=C\c1ccccn1)C(=O)c1ccc([N+](=O)[O-])cc1` is 3.4-fold higher in IC50: 18 µM for the first, 61 µM for the second. The first is the more potent here.

Compared with `O=C1Nc2ccc([N+](=O)[O-])cc2/C1=C/c1ccccc1O`, `O=C1Nc2ccc([N+](=O)[O-])cc2C1=O` [5-NITROISATIN] is 5.9-fold lower in IC50: 35 µM for the first, 5.9 µM for the second. The second is the more potent here.

Compared with `O=C1c2cc(F)ccc2-n2c1nc1ncccc1c2=O`, `O=C1c2cc([N+](=O)[O-])ccc2-n2c1nc1ncccc1c2=O` is 36-fold lower in IC50: 4.7 µM for the first, 0.13 µM for the second. The second is the more potent here.

Compared with `CC(=O)Nc1ccc(C(=O)/C=C/c2ccccc2)cc1`, `O=C1Nc2ccccc2/C1=C/C(=O)c1ccccc1` is 4.2-fold lower in IC50: 17 µM for the first, 4 µM for the second. The second is the more potent here.

Compared with `O=C(Cl)c1c2c(nc3c(Cl)cc(Cl)cc13)-c1ccc(Cl)cc1CC2`, `O=C1c2ccc(Cl)cc2-n2c1nc1ncccc1c2=O` is 7.1-fold lower in IC50: 25 µM for the first, 3.5 µM for the second. The second is the more potent here.

Going from `CN1C(=O)/C(=C\C(=O)c2ccc(Br)cc2)c2ccccc21` to `Cc1ccc(C(=O)/C=C2\C(=O)Nc3ccc(Br)cc32)cc1`, the IC50 falls from 29 µM to 2.9 µM (10-fold).

First: O=C1NC(=O)/C(=C2/C(=O)Nc3ccc(F)cc32)S1
Second: COc1ccc2c(c1)/C(=C1\SC(=S)NC1=O)C(=O)N2
The IC50 of the first is 1.8-fold higher: 30 µM for the first, 17.1 µM for the second.

Compared with `COc1ccc(-c2nnc(N(CCO)CCO)o2)cc1`, `O=c1cc(-c2ccc(O)cc2)oc2cc(O)cc(O)c12` [APIGENIN] is 5.1-fold lower in IC50: 35.8 µM for the first, 7 µM for the second. The second is the more potent here.

Going from `O=C1Nc2ccccc2/C1=C\c1ccc(C(F)(F)F)cc1` to `O=C1/C(=C/c2ccccn2)CCc2ccccc21`, the IC50 falls from 138 µM to 17 µM (8.1-fold). The second is the more potent here.

First: O=S(=O)(O)c1cc(O)c(/N=N/c2ccc(O)cc2O)c2ccccc12
Second: O=c1c(-c2ccc(O)cc2)coc2cc(O)cc(O)c12 [GENISTEIN]
The IC50 of the first is 8.5-fold lower: 11 µM for the first, 93 µM for the second. The first is the more potent here.

Going from `O=[N+]([O-])c1cc(S(=O)(=O)Nc2ccc(C(F)(F)F)cc2)sc1Cl` to `O=C(N=C(S)Nc1cc([N+](=O)[O-])ccc1O)c1ccc(Cl)cc1Cl`, the IC50 rises from 2.5 µM to 10 µM (4-fold).

Compared with `N#C/C(=C1\OC(=O)N(c2ccc(Cl)cc2)C1=O)c1ccc(Cl)cc1`, `CN(C)CCCn1cc(C2=C(c3c[nH]c4ccccc34)C(=O)NC2=O)c2ccccc21` [GF-109203] is 1.7-fold higher in IC50: 14 µM for the first, 24 µM for the second.

First: NC(=S)NC1(c2ccccc2)OC(=O)c2ccccc21 (stereo unspecified)
Second: Cn1cnc2c(NCc3ccccc3)nc(NCCO)nc21 [OLOMOUCINE]
The IC50 of the first is 16-fold lower: 70 µM for the first, 1100 µM for the second. The first is the more potent here.

Going from `CCN(CC)CCCC(C)Nc1ccnc2cc(Cl)ccc12` (stereo unspecified) [CHLOROQUINE] to `OC(c1cc(C(F)(F)F)nc2c(C(F)(F)F)cccc12)C1CCCCN1` (stereo unspecified) [MEFLOQUINE], the IC50 falls from 150 µM to 12 µM (12-fold).

`O=c1c(O)c(-c2cc(O)c(O)c(O)c2)oc2cc(O)cc(O)c12` [MYRICETIN] was tested, and the IC50 was 157 µM.

In the case of `O=C(CCl)Nc1nc2c(Cl)cccc2s1`, the IC50 is reported as 38 µM and 38.3 µM.
